Shown are actives, neighbours in structure and some others; about 4.1% of the full set was active somewhere.
KCNK9 block – inhibitors of human KCNK9 two-pore domain potassium channel. Q9NPC2. HEK293 KCNK9, FluxOR thallium flux fluorescence; active compounds read low. B-score at 10 µM. 310,000 compounds, 1.2% hits. AID 488922;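 active means ratio B-score over 3 SD below the library mean, with starting fluorescence within 5 SD of its mean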;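 further: negative B-score means less thallium flux so channel inhibition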
hERG rescue – compounds protecting human hERG from proarrhythmic drug block | Q12809 | CHO-hERG, FluxOR thallium flux, dofetilide IC70 present | activation (rescue from dofetilide block), less the hit threshold, % at 10 µM | 310,000 compounds, 0.51% hits;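 active means activation above the mean of controls blocked by dofetilide plus 5 SD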;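 further: thallium influx through hERG after potassium depolarization seen as dye fluorescence rise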
KCNQ1 act – potentiates or activates the human KCNQ1 potassium channel; P51787; CHO-K1 KCNQ1, thallium flux FluxOR fluorescence; active compounds read high; B-score at 10 µM; 310,000 compounds, 0.35% hits;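 active means fluorescence ratio B-score, a plate-corrected score, at least three library SD, with initial intensity B-score within 5 SD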
Target sequence (P51787 whole entry, looked up): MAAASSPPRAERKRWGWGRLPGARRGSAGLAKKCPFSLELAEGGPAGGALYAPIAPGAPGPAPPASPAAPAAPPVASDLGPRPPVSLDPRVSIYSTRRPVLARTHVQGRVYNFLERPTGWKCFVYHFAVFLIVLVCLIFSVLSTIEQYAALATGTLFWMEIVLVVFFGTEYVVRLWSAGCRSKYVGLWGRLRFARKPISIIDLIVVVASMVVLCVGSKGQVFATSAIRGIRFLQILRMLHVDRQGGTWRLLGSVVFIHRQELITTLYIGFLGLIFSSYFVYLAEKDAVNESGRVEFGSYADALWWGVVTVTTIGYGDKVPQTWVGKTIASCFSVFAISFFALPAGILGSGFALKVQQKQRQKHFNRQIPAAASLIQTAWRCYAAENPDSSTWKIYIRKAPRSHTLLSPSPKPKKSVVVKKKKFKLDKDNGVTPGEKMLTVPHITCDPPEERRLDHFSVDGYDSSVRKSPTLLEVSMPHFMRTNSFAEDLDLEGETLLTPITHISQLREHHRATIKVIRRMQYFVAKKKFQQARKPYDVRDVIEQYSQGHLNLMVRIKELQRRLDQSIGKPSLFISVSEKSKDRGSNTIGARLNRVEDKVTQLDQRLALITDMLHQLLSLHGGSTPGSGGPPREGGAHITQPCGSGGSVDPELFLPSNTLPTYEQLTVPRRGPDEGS
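Material: CHO-K1 cells stably expressing KCNQ1. Medium: assay buffer for compound exposure, DMSO matched across wells. Reagent: K+/Tl+ depolarizing stimulus. Compound dosing: single-concentration screen. Times: 37 °C overnight plating, 90-min dark dye load, 20-min compound pretreatment. Technique: FluxOR Tl+ flux fluorescence.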
KCNQ1 inh – inhibitors of human KCNQ1 potassium channel. B-score at 10 µM. P51787. 310,000 compounds, 1.3% hits. AID 2642. CHO-K1 KCNQ1, FluxOR thallium flux fluorescence; active compounds read high;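 active means compounds whose thallium flux B-score, printed positive for inhibition, exceeds three library SD while starting fluorescence stays within three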;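 further: channel opened by potassium depolarization with thallium stimulus after 20 min compound exposure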
KCNK3 block – human KCNK3 channel inhibition, primary screen | O14649 | CHO-KCNK3 thallium flux, FluxOR fluorescence; active compounds read low | B-score at 10 µM | 340,000 compounds, 0.84% hits | AID 602410;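 active means B-score under library mean minus 4 SD, starting fluorescence ratio at most library mean plus 5 SD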;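 further: more negative B-score means stronger inhibition of thallium flux through KCNK3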
KCC2 mod – modulates chloride dependent transport by human KCC2 | KCC2 cells, thallium flux FluoZin-2 fluorescence | B-score of Tl+ flux slope (higher = more flux/activation; lower = inhibition) at 10 µM | 190,000 compounds, 2.2% hits;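 active means thallium flux slope and its plate-corrected score both differing from the plate sample mean at a set confidence after two filtering rounds, in either direction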;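 further: slope of fluorescence scaled to starting intensity during 10 to 20 s after thallium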
KCC2 secondary – confirmation of human KCC2 transport modulators. shares compounds with KCC2 mod. normalised thallium flux (F/F0 slope) at 10 µM. AID 1713. HEK293-KCC2, thallium flux, FluoZin2 fluorescence; active compounds read high. 3,700 compounds, 15% hits;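 active means thallium flux slope above the same plate's solvent-only control mean plus 3 SD; inconclusive means the two replicate wells disagree; inactive means no significant difference from solvent-only control wells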
KCC2 bumet counter – bumetanide-insensitive thallium flux in KCC2 cells with ouabain, counter-screen | shares compounds with KCC2 mod | HEK293-KCC2 + bumetanide/ouabain, thallium flux FluoZin2; active compounds read high | normalized thallium flux at 10 µM | 3,700 compounds, 49% hits | AID 1714;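 active means thallium entry rate above the same plate's blocked-transporter control wells by more than 3 SD; inconclusive means the two repeat wells disagree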;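 further: raw slope of fluorescence over initial fluorescence between 10 and 20 s after thallium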
KCC2 sec2 – KCC2 (human) modulation, second secondary assay; AID 1715; 3,700 compounds, 23% hits; HEK293-KCC2, thallium flux FluoZin2 fluorescence; actives lie on both sides; F/F0 rise rate, 10–20 s post-thallium; shares compounds with KCC2 mod; normalized thallium flux at 10 µM;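 active means thallium flux slope more than 3 SD above or below the plate's solvent-only control mean, mostly below; inconclusive means the two repeat wells disagreed; inactive means no significant shift from solvent-only controls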
HEK counter1 – parental HEK flux effect, counter-screen; HEK293 parental cells, thallium flux FluoZin2, ouabain; baseline-ratio fluorescence slope, 10–20 s after thallium; 3,700 compounds, 46% hits; thallium flux rate (normalised fluorescence) at 10 µM; shares compounds with KCC2 mod;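 active means thallium flux rate significantly above the same plate's solvent-only control wells, beyond their mean plus 3 SD; inconclusive means the two replicate wells gave conflicting results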
KCC2 retest ouab – KCC2 (human) modulation, ouabain retest | shares compounds with KCC2 mod | HEK293-KCC2, thallium flux FluoZin2 fluorescence; bidirectional: low = inhibitor, high = activator | raw Tl+ flux slope (below DMSO = inhibition, above = activation) at 10 µM | 3,700 compounds, 48% hits | AID 1717;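 active means thallium flux slope beyond 3 SD from same-plate DMSO control mean in most replicates, usually higher, sometimes lower; inconclusive means repeat tests gave conflicting results; inactive means no significant difference from controls in most replicates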;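 further: slope of initial-normalized fluorescence between seconds 10 and 20 after thallium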
HEK293 Tl flux2 – counter-screen for KCC2 modulators: effect in parental HEK293 cells | shares compounds with KCC2 mod | thallium flux FluoZin-2 fluorescence slope | thallium flux slope at 10 µM | 3,700 compounds, 33% hits;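 active means thallium flux slope above the same plate's solvent-control mean plus 3 SD in both duplicate wells; inconclusive means duplicate wells that disagreed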;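 further: run without ouabain in cells lacking the KCC2 cotransporter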
Each line names hits and unclear results; the compound was inactive in the other large screens (follow-up assays come after a bar, where shown).

C=CCSc1ncnc2sc(C)c(C)c12	KCC2 mod 4.79 | KCC2 secondary inactive | KCC2 bumet counter 0.0229 | KCC2 sec2 inactive | HEK counter1 0.0132 | KCC2 retest ouab inactive | HEK293 Tl flux2 0.0129
CCOc1ccc(N2CC(C(=O)Nc3c(C)n(C)n(-c4ccccc4)c3=O)CC2=O)cc1 (stereo not given)	KCC2 mod -4.98 | KCC2 secondary inactive | KCC2 bumet counter inactive | KCC2 sec2 inactive | HEK counter1 inactive | KCC2 retest ouab inactive | HEK293 Tl flux2 inactive
C=CC(=O)N(CCC)C(c1ccccc1)c1ccccc1OC (stereo not given)	none (no result: KCC2 mod)
COc1ccc(/C=C2\CCCc3c2nc2ccccc2c3C(=O)O)cc1OC	none (no result: KCNK3 block)
N=C1S/C(=C\c2ccc(-c3cccc(Cl)c3)o2)C(=O)N1c1nccs1	hERG rescue 26, KCC2 mod 6.6 | KCC2 secondary inactive | KCC2 bumet counter 0.0089 | KCC2 sec2 inactive | HEK counter1 0.015 | KCC2 retest ouab inactive | HEK293 Tl flux2 0.017
CC1=CC(C)(C)n2c(O)c(N=NC(N)=S)c3c(C)ccc1c32	KCC2 mod 3.8 | KCC2 secondary inactive | KCC2 bumet counter 0.0118 | KCC2 sec2 inactive | HEK counter1 0.0164 | KCC2 retest ouab inactive | HEK293 Tl flux2 inconclusive
O=C1C=CC(c2ccccc2)(c2ccccc2)CC1	none (no result: KCNK9 block, hERG rescue, KCNQ1 act, KCNQ1 inh, KCC2 mod)
O=C(N/N=C/c1ccc([N+](=O)[O-])s1)c1ccncc1	none
Cc1noc(C)c1NC(=O)Nc1ccc2c(c1)C(=O)N([C@H](C)CO)C[C@H](C)[C@@H](CN(C)C(=O)Nc1ccc3c(c1)OCO3)O2	none (no result: KCNK9 block, hERG rescue, KCNQ1 act, KCNQ1 inh, KCC2 mod)
COc1ccc2nc(NC(=O)CSc3nnc(-c4ccoc4C)n3C)sc2c1	KCC2 mod -3.79 | KCC2 secondary inactive | KCC2 bumet counter inconclusive | KCC2 sec2 inactive | HEK counter1 inactive | KCC2 retest ouab 0.0152 | HEK293 Tl flux2 inactive
CCc1ccc(-n2c(SCC(=O)c3ccc4c(c3)NC(=O)CO4)nc3ccccc3c2=O)cc1	KCC2 mod 2.91 | KCC2 secondary inactive | KCC2 bumet counter 0.0116 | KCC2 sec2 inactive | HEK counter1 0.00862 | KCC2 retest ouab inconclusive | HEK293 Tl flux2 inactive
Cc1[nH]n(C(N)=S)c(=O)c1N=Nc1ccc2ccccc2c1	KCC2 mod 31.9 | KCC2 secondary inactive | KCC2 bumet counter 0.088 | KCC2 sec2 inconclusive | HEK counter1 0.0271 | KCC2 retest ouab 0.0363 | HEK293 Tl flux2 0.0191
CCCSc1oc(-c2ccco2)nc1S(=O)(=O)c1ccccc1	none
COC(OC)c1ccc(C#N)c(SCc2ccc(C)cc2)n1	none
S=c1nc(-c2sccc2OCc2ccc(Cl)cc2Cl)[nH][nH]1	KCC2 mod 23.6 | KCC2 secondary inactive | KCC2 bumet counter 0.0866 | KCC2 sec2 inactive | HEK counter1 0.0227 | KCC2 retest ouab inconclusive | HEK293 Tl flux2 0.0134
Cc1cc(C(C)(C)C)ccc1OCCN1CCCC1	none (no result: KCC2 mod) | KCC2 secondary inactive | KCC2 bumet counter inactive | KCC2 sec2 inactive | HEK counter1 inactive | KCC2 retest ouab inactive | HEK293 Tl flux2 inconclusive

From PubChem
